In ChEMBL document CHEMBL1212913, “Quinazolin-4-one derivatives: A novel class of noncompetitive NR2C/D subunit-selective N-methyl-D-aspartate receptor antagonists” (J Med Chem, 2010):
Calls of active or inactive are those of the source. The rule behind the calls is not given here.

What was measured:
[1] = molecular target: Glutamate NMDA receptor; Grin1/Grin2a (Rattus norvegicus, UniProt P35439+Q00959); experiment: Antagonist activity at rat recombinant NR1-NR2A receptor expressed in Xenopus oocytes at holding potential of -40mV by two-electrode voltage-clamp electrophysiology; assay type: functional, cell-based, Oocyte; settings: read-out: IC50
Method in brief: (§1)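 Oocytes expressing rat NR1-1a with NR2A, NR2B, NR2C or NR2D, clamped at −40 mV in Ba2+/HEPES recording solution pH 7.4, 23°C. Current evoked by 100 μM glutamate plus 30 μM glycine. Final DMSO 0.05-0.5%, 5-7 inhibitor concentrations, ≥4 oocytes each. IC50 from Hill fit of normalized mean composite data. […] Some NR2A oocytes given BAPTA-AM or K-BAPTA.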

[2] = molecular target: Glutamate NMDA receptor; Grin1/Grin2b (Rattus norvegicus, UniProt P35439+Q00960); experiment: Antagonist activity at rat recombinant NR1-NR2B receptor expressed in Xenopus oocytes at holding potential of -40mV by two-electrode voltage-clamp electrophysiology; assay type: functional, cell-based, Oocyte; settings: read-out: IC50; method in brief: as §1
[3] = molecular target: Glutamate NMDA receptor; Grin1/Grin2c (Rattus norvegicus, UniProt P35439+Q00961); experiment: Antagonist activity at rat recombinant NR1-NR2C receptor expressed in Xenopus oocytes at holding potential of -40mV by two-electrode voltage-clamp electrophysiology; assay type: functional, cell-based, Oocyte; method in brief: as §1
[4] = molecular target: Ionotropic glutamate receptor NMDA 1/2D (Rattus norvegicus, UniProt P35439+Q62645); experiment: Antagonist activity at rat recombinant NR1-NR2D receptor expressed in Xenopus oocytes at holding potential of -40mV by two-electrode voltage-clamp electrophysiology; assay type: functional, cell-based, Oocyte
Method in brief: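 Oocytes expressing rat NR1-1a with NR2A, NR2B, NR2C or NR2D, clamped at −40 mV in Ba2+/HEPES recording solution pH 7.4, 23°C. Current evoked by 100 μM glutamate plus 30 μM glycine. Final DMSO 0.05-0.5%, 5-7 inhibitor concentrations, ≥4 oocytes each. IC50 from Hill fit of normalized mean composite data. Some NR2A oocytes given BAPTA-AM or K-BAPTA.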

Glutamate receptor 1 = Glutamate receptor 1 (Rattus norvegicus, UniProt P19490); experiment: Antagonist activity at rat recombinant GLuR1 expressed in Xenopus oocytes assessed as inhibition of glutamate-induced current by two-electrode voltage-clamp electrophysiology; assay type: functional, cell-based, Oocyte
Method in brief: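 Two-electrode voltage clamp at −40 mV on Xenopus oocytes expressing rat GluR1, perfused with 90 NaCl, 1.0 KCl, 0.5 BaCl2, 0.005 EDTA, 10 HEPES (mM), pH 7.4, 23°C; activated by 100 μM glutamate. From 20 mM DMSO stocks, 5-7 concentrations, ≥4 oocytes each. Hill fit to mean composite curves normalized to control, minimum usually fixed at 0. Response >75% at 100 μM reported as >300 μM.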

[5] = molecular target: Glutamate receptor ionotropic, kainate 2 (Rattus norvegicus, UniProt P42260); experiment: Antagonist activity at rat recombinant GLuR6 expressed in Xenopus oocytes assessed as inhibition of glutamate-induced current by two-electrode voltage-clamp electrophysiology; assay type: functional, cell-based; settings: oocyte
Method in brief: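 Rat GluR6 expressed in Xenopus oocytes, pretreated with 10 μM concanavalin A for 10 min, then activated by 100 μM glutamate. Cells were held at −40 mV in 90 mM NaCl, 1.0 KCl, 0.5 BaCl2, 0.005 EDTA and 10 HEPES, pH 7.4, at 23°C. Compounds were diluted from 20 mM DMSO stocks, final DMSO 0.05-0.5%. Concentration-effect curves were recorded.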

[6] = molecular target: T1, Ionotropic glutamate receptor NMDA 1/2D (Rattus norvegicus) (UniProt P35439+Q62645); experiment: Antagonist activity at rat recombinant NR1-NR2D receptor expressed in Xenopus oocytes at 10 uM at holding potential of -40mV by two-electrode voltage-clamp electrophysiology; assay type: functional, cell-based; settings: Oocyte
[7] = molecular target: T1, Ionotropic glutamate receptor NMDA 1/2D (Rattus norvegicus); experiment: Antagonist activity at rat recombinant NR1-NR2D receptor expressed in Xenopus oocytes at 10 uM at holding potential of +40mV by two-electrode voltage-clamp electrophysiology; assay type: functional, cell-based; settings: Oocyte
[8] = molecular target: T1, Ionotropic glutamate receptor NMDA 1/2D (Rattus norvegicus); experiment: Antagonist activity at rat recombinant NR1-NR2D receptor expressed in Xenopus oocytes at 30 uM at holding potential of -40mV by two-electrode voltage-clamp electrophysiology in presence of up to 1000/300 uM of glutamate/glycine; assay type: functional, cell-based; settings: Oocyte
Method in brief: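 NR1/NR2D oocytes held at −40 mV. Inhibition by 30 μM compound was compared with glutamate/glycine at 100/30 μM and raised to 1000/300 μM, to test whether higher agonist surmounts block. n=4.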

Chain of Glutamate NMDA receptor; Grin1/Grin2c (Q00961 whole entry, other chains not shown): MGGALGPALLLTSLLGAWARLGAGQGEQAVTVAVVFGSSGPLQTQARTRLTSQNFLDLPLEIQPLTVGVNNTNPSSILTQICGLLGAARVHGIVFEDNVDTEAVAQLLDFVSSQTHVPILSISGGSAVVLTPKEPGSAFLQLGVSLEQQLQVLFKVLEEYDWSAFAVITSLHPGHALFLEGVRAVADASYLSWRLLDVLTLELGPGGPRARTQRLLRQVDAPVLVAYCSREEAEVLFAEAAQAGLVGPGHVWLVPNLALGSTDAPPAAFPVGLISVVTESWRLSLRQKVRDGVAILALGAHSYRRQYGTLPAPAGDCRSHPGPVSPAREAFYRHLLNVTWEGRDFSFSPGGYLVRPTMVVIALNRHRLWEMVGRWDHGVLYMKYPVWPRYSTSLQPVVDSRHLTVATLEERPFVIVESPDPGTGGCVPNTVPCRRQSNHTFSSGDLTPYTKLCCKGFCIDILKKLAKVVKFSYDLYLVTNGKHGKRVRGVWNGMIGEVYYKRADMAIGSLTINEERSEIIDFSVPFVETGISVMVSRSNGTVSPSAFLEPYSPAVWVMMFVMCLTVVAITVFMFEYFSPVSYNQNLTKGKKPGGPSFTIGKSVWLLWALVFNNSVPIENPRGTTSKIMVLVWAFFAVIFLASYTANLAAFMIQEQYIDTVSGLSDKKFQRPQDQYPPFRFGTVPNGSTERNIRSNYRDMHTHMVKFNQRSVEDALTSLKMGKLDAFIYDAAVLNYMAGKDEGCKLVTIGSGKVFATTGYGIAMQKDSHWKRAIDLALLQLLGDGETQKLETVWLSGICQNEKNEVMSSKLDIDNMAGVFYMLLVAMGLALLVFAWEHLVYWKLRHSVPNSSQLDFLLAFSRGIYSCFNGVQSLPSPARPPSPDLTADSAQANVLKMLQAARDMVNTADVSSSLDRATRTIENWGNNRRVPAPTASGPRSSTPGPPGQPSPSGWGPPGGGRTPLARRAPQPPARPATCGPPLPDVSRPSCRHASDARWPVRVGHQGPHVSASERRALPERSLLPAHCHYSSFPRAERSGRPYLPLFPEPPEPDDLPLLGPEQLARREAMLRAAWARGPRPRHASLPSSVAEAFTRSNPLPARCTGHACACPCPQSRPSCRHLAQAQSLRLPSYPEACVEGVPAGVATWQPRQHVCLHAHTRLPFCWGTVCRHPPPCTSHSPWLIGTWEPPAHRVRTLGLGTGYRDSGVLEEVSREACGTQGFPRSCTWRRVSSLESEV
Chain of Glutamate NMDA receptor; Grin1/Grin2b (Q00960 whole entry, other chains not shown): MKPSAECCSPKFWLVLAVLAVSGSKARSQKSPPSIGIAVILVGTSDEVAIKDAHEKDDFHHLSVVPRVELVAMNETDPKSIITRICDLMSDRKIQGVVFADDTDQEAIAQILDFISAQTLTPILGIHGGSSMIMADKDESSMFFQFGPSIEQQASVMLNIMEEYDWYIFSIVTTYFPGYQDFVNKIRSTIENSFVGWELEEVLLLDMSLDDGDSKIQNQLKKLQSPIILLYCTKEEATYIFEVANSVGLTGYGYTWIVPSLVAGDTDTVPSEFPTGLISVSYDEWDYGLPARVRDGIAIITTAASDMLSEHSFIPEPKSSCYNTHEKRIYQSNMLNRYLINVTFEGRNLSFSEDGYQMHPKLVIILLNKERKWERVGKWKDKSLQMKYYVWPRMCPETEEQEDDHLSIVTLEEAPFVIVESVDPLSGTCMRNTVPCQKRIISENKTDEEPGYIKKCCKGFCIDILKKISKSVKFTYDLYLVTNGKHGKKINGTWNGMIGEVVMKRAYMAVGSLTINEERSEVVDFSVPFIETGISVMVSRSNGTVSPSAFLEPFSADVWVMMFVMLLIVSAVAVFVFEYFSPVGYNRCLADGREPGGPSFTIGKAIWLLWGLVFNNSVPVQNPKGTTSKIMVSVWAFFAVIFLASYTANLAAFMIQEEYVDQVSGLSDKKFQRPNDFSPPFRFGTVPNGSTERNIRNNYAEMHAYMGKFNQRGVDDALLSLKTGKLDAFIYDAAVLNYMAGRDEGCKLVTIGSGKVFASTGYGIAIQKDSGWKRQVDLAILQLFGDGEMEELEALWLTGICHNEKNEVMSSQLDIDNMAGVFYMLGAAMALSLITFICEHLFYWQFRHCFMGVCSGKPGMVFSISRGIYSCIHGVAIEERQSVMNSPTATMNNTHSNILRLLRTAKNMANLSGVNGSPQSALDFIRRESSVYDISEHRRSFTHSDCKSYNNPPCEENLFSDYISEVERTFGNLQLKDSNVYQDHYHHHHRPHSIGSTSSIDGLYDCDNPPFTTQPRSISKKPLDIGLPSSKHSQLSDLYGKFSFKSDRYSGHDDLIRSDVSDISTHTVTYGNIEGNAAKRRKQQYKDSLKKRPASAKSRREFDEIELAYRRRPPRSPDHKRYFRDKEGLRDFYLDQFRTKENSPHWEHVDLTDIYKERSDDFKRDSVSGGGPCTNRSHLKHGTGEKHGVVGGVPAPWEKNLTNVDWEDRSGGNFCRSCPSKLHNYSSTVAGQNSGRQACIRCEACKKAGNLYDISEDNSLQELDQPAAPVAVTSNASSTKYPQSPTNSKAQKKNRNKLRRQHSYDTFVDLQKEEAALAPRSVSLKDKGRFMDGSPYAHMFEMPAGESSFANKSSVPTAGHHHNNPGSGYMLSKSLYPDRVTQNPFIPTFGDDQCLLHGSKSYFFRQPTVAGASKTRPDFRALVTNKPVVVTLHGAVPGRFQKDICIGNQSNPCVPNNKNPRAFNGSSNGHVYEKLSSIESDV
Chain of Glutamate receptor ionotropic, kainate 2 (P42260 whole entry): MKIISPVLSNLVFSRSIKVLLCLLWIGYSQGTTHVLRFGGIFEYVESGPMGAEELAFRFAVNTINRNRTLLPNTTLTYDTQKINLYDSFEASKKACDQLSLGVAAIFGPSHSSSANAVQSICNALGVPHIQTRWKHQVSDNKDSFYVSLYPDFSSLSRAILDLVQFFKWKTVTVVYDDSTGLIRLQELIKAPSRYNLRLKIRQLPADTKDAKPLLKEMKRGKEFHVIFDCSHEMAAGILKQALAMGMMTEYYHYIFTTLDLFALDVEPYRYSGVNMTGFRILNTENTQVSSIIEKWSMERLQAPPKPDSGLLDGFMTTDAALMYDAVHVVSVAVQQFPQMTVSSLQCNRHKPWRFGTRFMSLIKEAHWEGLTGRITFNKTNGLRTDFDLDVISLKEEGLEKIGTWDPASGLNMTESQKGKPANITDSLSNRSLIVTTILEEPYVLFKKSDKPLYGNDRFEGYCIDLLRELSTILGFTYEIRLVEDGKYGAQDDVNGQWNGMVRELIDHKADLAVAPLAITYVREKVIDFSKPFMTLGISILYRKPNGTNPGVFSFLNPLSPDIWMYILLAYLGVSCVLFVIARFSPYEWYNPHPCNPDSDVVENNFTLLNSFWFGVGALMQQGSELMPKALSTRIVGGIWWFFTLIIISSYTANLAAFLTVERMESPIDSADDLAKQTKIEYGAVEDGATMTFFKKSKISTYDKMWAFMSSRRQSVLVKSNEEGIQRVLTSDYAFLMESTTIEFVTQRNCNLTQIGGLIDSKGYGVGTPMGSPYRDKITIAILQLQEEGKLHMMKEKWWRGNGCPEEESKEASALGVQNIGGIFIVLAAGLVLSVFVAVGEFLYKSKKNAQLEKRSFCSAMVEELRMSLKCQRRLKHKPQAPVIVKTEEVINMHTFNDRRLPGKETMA
Chain of Glutamate NMDA receptor; Grin1/Grin2a (Q00959 whole entry, other chains not shown): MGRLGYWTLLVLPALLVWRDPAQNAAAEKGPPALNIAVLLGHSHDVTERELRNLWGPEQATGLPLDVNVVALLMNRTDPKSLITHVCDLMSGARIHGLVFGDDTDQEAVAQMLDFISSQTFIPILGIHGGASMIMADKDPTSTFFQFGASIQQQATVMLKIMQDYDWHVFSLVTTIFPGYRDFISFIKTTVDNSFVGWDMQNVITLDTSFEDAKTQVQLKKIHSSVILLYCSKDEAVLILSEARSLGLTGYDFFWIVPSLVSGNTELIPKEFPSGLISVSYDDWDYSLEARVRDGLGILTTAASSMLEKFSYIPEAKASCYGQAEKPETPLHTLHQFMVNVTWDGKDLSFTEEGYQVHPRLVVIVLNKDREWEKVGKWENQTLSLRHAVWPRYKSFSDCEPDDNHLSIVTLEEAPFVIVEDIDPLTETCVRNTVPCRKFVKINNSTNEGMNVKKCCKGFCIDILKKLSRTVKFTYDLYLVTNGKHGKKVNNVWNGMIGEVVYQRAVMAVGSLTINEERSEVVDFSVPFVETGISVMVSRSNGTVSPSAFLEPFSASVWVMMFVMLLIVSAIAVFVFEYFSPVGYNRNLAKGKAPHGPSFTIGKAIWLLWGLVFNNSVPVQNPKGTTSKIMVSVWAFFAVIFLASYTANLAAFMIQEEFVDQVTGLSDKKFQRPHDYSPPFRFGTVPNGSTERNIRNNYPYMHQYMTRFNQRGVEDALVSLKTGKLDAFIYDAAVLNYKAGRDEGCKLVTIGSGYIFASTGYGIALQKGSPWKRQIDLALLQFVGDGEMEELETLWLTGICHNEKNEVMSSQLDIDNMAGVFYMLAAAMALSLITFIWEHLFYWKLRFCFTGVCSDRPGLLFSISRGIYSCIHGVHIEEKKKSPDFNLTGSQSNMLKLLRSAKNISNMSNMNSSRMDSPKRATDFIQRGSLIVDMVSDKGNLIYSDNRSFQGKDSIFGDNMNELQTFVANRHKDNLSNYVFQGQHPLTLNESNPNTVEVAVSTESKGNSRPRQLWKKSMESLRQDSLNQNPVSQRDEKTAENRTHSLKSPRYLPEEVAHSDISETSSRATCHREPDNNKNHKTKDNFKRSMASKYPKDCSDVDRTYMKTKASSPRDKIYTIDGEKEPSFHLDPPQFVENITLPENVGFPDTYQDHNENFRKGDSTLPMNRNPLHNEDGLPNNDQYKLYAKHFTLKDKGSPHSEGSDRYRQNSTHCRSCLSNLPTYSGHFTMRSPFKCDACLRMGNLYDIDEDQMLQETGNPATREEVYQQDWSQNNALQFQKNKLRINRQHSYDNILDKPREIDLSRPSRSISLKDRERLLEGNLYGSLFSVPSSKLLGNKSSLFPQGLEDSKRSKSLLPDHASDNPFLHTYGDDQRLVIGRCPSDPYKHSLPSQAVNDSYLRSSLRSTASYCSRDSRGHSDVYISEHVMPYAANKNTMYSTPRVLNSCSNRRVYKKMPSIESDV

O=C(O)c1ccc(-n2c(/C=C/c3cccc([N+](=O)[O-])c3)nc3ccccc3c2=O)cc1
IC50 [1]: 21 µM
IC50 [2]: 30 µM
IC50 [3]: 12 µM
IC50 [4]: 9 µM
IC50 (Glutamate receptor 1): 32 µM
IC50 [5]: Not Active
Activity [6]: Active
Activity [7]: Active
Activity [8]: Active
